High-throughput results as filed in PubChem.
zVAD death inh: inhibitors of zVAD-triggered necroptosis, primary screen, L929 cells; L929 zVAD necroptosis rescue, ATP luminescence, 24 h; with zVAD 60 µM; AID 1377, 2008; 0.38% of 220,000 active; viability rescue, % at 10 µM;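 active means activation, scaled between plate controls, above about 75%, limit read from the data; inactive means activation under that limit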
Runt-CBFb FRET: inhibitors of RUNX1 Runt–CBFb binding, primary screen, biochemical, FRET, Cerulean-Runt, Venus-CBFb, uHTS | Runt-related transcription factor 1 (Homo sapiens) + Core-binding factor subunit beta … | Cerulean-Runt/Venus-CBFb FRET ratio 530/480, 1 h | inhibition, % at 20 µM | 0.46% of 220,000 active | AID 1496, 2009;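 active means inhibition over about 50% at 20 µM in the single-dose screen, limit read from the data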
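Doses: 20 µM compound in 1% DMSO | Material: Cerulean-labeled Runt domain protein | Amount: Each fluorescent fusion protein 100 nM | Schedule: Two 1 h room-temperature incubations shielded from light | Measured by: FRET fluorescence | Evaluation: Loss of energy transfer signal | Controls: Unlabeled CBFb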
TNF death inh: inhibitors of TNF-alpha triggered necroptosis, primary screen, cell-based, Jurkat FADD-/-, single concentration | Jurkat FADD-/- TNF necroptosis rescue, ATP luminescence, 24 h; 0 = TNF only, 100 = no-TNF cells | activation (protection from cell death), % at 10 µM | 0.068% of 220,000 active;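 active means activation, meaning protection from cell death, of at least 50% relative to plate controls; inactive means activation below 50%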;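 further: necroptosis triggered by 40 ng/mL TNF-alpha added together with compound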
RanGTP-Impb inh: inhibitors of RanGTP-importin-beta interaction, primary screen, biochemical, FRET, CFP-Ran, YFP-importin-beta, homogeneous; Ran GTPase (GTP-bound) - importin-beta complex; cell-free CFP-Ran/YFP-importin-beta FRET ratio; inhibition, % (concentration not given with the values); 1.1% of 300,000 active;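 active means more than half of the replicate wells show a fall in the fluorescence ratio signal beyond about 16%, limit read from the data, passing the limit was not always enough; inconclusive means exactly half of the replicate wells pass the set limit; inactive means fewer than half of replicates pass the limit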
Hck Nef HTS: inhibitors of Nef-activated human Hck kinase, primary screen, biochemical, Z-Lyte FRET, 384-well, Hck-YEEI; Recombinant Hck-YEEI plus Nef, Z-Lyte FRET kinase assay; 0.68% of 220,000 active; Tyrosine-protein kinase HCK (Homo sapiens), P08631; inhibition, % at 20 µM; AID 463187, 2010;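 active means Hck-Nef kinase inhibition above about 50%, limit read from the data; inactive means inhibition below that limit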
Target sequence (P08631 whole entry, looked up): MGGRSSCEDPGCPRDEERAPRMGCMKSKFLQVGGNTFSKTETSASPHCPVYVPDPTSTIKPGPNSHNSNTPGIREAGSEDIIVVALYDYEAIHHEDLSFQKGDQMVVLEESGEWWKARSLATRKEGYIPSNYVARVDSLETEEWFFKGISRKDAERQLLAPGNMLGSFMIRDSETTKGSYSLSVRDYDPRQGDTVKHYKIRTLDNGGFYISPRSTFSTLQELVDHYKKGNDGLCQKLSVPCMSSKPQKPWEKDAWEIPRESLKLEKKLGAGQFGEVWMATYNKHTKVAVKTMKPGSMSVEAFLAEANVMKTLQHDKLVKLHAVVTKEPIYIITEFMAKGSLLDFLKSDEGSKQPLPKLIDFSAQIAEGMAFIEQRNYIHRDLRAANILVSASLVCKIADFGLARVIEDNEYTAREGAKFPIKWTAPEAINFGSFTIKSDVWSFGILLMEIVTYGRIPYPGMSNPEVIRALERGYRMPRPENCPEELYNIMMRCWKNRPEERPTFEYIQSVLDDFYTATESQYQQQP
Runt-SMMHC FRET: inhibitors of RUNX1 Runt–CBFb-SMMHC binding, primary screen, biochemical, FRET, Cerulean-Runt, Venus-CBFb-SMMHC, uHTS | Runt-related transcription factor 1 (Homo sapiens) + Core-binding factor subunit beta … | Cerulean-Runt/Venus-CBFb-SMMHC FRET ratio 530/480, 1 h | inhibition, % at 20 µM | 0.74% of 220,000 active;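 active means mean inhibition across duplicate retests at 20 µM reaching about 50%, limit read from the data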;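 further: inhibitors lower the FRET ratio by blocking Runt binding to CBFb-SMMHC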
zVAD death conf: inhibitors of zVAD-triggered necroptosis in L929, confirmation, L929 cells, duplicate runs | shares compounds with zVAD death inh | L929 zVAD-induced necroptosis rescue, ATP luminescence, 24 h | activation (protection from necroptosis), % at 10 µM | 16% of 760 active | AID 463117, 2010;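 active means mean protection from necroptosis of at least 50% over duplicate tests; inactive means mean protection below 50%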
Hits are given with their value; i = inactive; ? = inconclusive; nt = not tested or not shown. Most compounds without a hit are left out; they make up all but 2.1% or so of the library.

SMILES | zVAD death inh | Runt-CBFb FRET | TNF death inh | RanGTP-Impb inh | Hck Nef HTS | Runt-SMMHC FRET | zVAD death conf
O=C(O)C1C2CCC(C2)C1C(=O)NCCc1cccc(Cl)c1 (stereo unspecified) | nt | nt | nt | i | nt | nt | nt
FC(F)(F)c1cnc2c(-c3ccccc3)n[nH]c2c1 | 77 | i | i | i | i | i | i
Cc1cc(C(=O)N/N=C/c2ccc[nH]2)n[nH]1 | 89 | i | i | i | i | i | i
O=C(CCC(=O)N1CCN(C(=O)c2ccco2)CC1)c1ccc(F)cc1 | 75.8 | i | i | i | i | i | i
O=C(Nc1ccc(F)cc1)C1=CC(=O)N2CCN=C2S1 | i | i | i | i | i | i | nt
COc1cc(O)c(CC=C(C)C)c(O)c1C(=O)CCc1ccc(O)cc1 | i | i | i | i | i | i | nt
COc1ccc(CCn2c(N)c(C#N)c3nc4ccccc4nc32)cc1OC | i | i | i | i | i | i | nt
CCc1cccc2c(C(=O)COC(=O)c3ccc(O)cc3)c[nH]c12 | 77.5 | i | i | i | i | i | 73.5
CCN(CC)CCc1c(C)[nH]c(C(=O)OCc2ccccc2)c1C | 75.8 | i | i | i | i | i | i
O=C(COC(=O)c1ccc(-c2nnc(-c3ccccc3)o2)cc1)c1ccccc1 | 77.5 | i | i | i | i | i | i
Cc1ccc(N=Cc2c(O)[nH]c3ccccc23)c([N+](=O)[O-])c1 | i | i | i | i | i | i | nt
O=C(C1=NNCC1c1ccccc1)C1CO1 (stereo unspecified) | 99 | i | 91 | i | i | i | 90
Oc1[nH]c2ccccc2c1/C=N/c1nccs1 | 75.9 | i | i | i | i | i | i
Cc1nc2cc(NC(=O)Nc3ccc(Br)cc3)ccc2o1 | 80.3 | i | i | i | i | i | i
Cn1nc(N)c2c(-c3ccc(Cl)cc3)c(C#N)c(N)nc21 | 81.3 | i | i | i | i | i | i
O=C(CN1C(=O)C2C3C=CC(C4CC34)C2C1=O)Nc1cnc2ccccc2c1 (stereo unspecified) | 75.3 | i | i | i | i | i | i
Cc1cnc(NC(=O)Nc2ccc(Cl)cc2)s1 | 78 | i | i | i | i | i | i
COc1ccc(Nc2cc(C)c3ccc(O)cc3n2)cc1 | i | i | i | i | i | i | nt
COc1ccc(-c2nnn(CC(=O)NCc3ccccc3)n2)cc1OC | i | i | i | i | i | i | nt
CN(C)/C(=N\S(=O)(=O)c1ccc(Br)cc1)c1ccccc1 | nt | nt | nt | i | nt | nt | nt
Cc1ccc2nc3ccc(N4CCCCCCC4)nn3c(=O)c2c1 | 87 | i | i | ? | i | i | i
COc1ccc(/C=N/Nc2nc3ccccc3s2)cc1O | 79 | i | 59 | i | i | i | 76
O=C(CCl)Nc1cccc(S(=O)(=O)NC2=NCCC2)c1 | i | i | i | i | i | i | nt
c1ccc(CNc2ncnc3ccccc23)cc1 | i | i | i | i | i | i | nt
Cn1c(N)c(C(=O)N/N=C/c2ccccc2)sc1=S | 75.3 | i | i | i | i | i | 76.2
SMILES | zVAD death inh | Runt-CBFb FRET | TNF death inh | RanGTP-Impb inh | Hck Nef HTS | Runt-SMMHC FRET | zVAD death conf
COc1ccc(-c2cc3nc(C)cc(NCCO)n3n2)cc1 | i | i | i | i | i | i | nt
COc1ccccc1NCC(=O)NNCC(=O)Nc1ccc(F)c(Cl)c1 | i | i | i | i | i | i | nt
COc1ccc(C(=O)n2cc(C(=O)c3cc(C)ccc3O)cn2)cc1 | i | i | i | i | i | i | nt
CC(=O)Nc1ccc(N=c2cc([N+](=O)[O-])cc(Cl)n2O)cc1 | nt | nt | nt | i | nt | nt | nt
CC(=O)c1c(C)[nH]c(C(=O)OCC(=O)Nc2ccc(Cl)c(S(=O)(=O)N(C)C)c2)c1C | 79.7 | i | i | i | i | i | i
COc1cc(/C=N\Nc2nc3ccccc3[nH]2)cc(OC)c1OC | 81.2 | i | i | i | i | i | i
Cc1ccccc1C(=O)NC(=S)Nc1ccc2[nH]c(=O)[nH]c2c1 | 75.7 | i | i | i | i | i | i
Cc1nc(SCC(=O)NCC2CCCO2)[nH]c(=O)c1C (stereo unspecified) | nt | nt | nt | i | nt | nt | nt
COc1ccc(CCNC(=O)CN2C(=O)COc3ccc(S(=O)(=O)N4CCCC4)cc32)c(OC)c1 | nt | nt | nt | i | nt | nt | nt
Cc1ccc(CN2CCN(c3ccccc3)CC2)o1 | nt | nt | nt | i | nt | nt | nt
Cc1nonc1CC(=O)N1CCCC(C(=O)c2ccc(Cl)cc2)C1 (stereo unspecified) | i | i | i | i | i | i | nt
S=C(NCCc1ccc(Cl)cc1)NC1CC1 | 91.8 | i | i | i | i | i | i
CSc1nc2ccc(Nc3nc(N4CCOCC4)nc(N4CCOCC4)n3)cc2s1 | 84.1 | i | i | nt | i | i | i
Cc1cc(C(=O)N/N=C/c2cccnc2)n[nH]1 | 84 | i | i | i | i | i | i
O=c1cc(N2CCN(c3cccc(Cl)c3)CC2)[nH]c(=O)n1C1CCCCC1 | 81.2 | i | i | i | i | i | i
Nc1cc2c(cc1O)CCCC2 | i | i | i | i | i | i | nt
Cc1nc(C)c(N)c(=O)[nH]1 | i | i | i | i | i | i | nt
CC1=CC(=O)C(C(C)C)=C/C1=N\OC(=O)c1cccc2nc(C)oc12 | 87.4 | i | i | i | i | i | i
O=C(Nc1ccc(F)cc1)Nc1ccc(Cl)cn1 | 75.8 | i | i | ? | i | i | i
O=C(/C=C/c1ccc(F)cc1)Nc1nc2ccccc2[nH]1 | i | i | i | i | i | i | nt
Cc1ccc(NC(=O)COC(=O)c2ccc3c(c2)NC(=O)C2CCCN32)cc1C (stereo unspecified) | 90 | i | i | nt | i | i | 61
Cc1ccc(NC(=O)CN2CCCCCC2)cc1[N+](=O)[O-] | i | i | i | i | i | i | nt
COc1cc(C(=O)OCC(=O)NCc2ccc(F)cc2)ccc1OCC(C)C | nt | nt | nt | i | nt | nt | nt
c1ccc(-n2cnc3cc(NCc4ccccn4)ccc32)cc1 | 76.4 | i | i | i | i | i | 62.9
O=C(O)c1ccc(NC(=S)Nc2ccccc2)cc1 | i | i | i | i | i | i | nt
CC(=O)Nc1ccc(/C=N/Nc2nc3ccccc3s2)cc1 | 82 | i | 63 | i | i | i | 83
CN(C)C=Nc1ncc2c3ccccc3n(CCN(C)C)c2c1C#N | 90.8 | i | i | i | i | i | i
